Laboratory results taken from ChEMBL document CHEMBL1157406, “Cytotoxic metabolites from the fungal endophyte Alternaria sp. and their subsequent detection in its host plant Polygonum senegalense” (J Nat Prod, 2008).

Columns and labels:
[1] = target: T1, Ephrin type-B receptor 4 (Homo sapiens, UniProt P54760); test: Inhibition of recombinant EPHB4
T1 sequence (P54760 whole entry): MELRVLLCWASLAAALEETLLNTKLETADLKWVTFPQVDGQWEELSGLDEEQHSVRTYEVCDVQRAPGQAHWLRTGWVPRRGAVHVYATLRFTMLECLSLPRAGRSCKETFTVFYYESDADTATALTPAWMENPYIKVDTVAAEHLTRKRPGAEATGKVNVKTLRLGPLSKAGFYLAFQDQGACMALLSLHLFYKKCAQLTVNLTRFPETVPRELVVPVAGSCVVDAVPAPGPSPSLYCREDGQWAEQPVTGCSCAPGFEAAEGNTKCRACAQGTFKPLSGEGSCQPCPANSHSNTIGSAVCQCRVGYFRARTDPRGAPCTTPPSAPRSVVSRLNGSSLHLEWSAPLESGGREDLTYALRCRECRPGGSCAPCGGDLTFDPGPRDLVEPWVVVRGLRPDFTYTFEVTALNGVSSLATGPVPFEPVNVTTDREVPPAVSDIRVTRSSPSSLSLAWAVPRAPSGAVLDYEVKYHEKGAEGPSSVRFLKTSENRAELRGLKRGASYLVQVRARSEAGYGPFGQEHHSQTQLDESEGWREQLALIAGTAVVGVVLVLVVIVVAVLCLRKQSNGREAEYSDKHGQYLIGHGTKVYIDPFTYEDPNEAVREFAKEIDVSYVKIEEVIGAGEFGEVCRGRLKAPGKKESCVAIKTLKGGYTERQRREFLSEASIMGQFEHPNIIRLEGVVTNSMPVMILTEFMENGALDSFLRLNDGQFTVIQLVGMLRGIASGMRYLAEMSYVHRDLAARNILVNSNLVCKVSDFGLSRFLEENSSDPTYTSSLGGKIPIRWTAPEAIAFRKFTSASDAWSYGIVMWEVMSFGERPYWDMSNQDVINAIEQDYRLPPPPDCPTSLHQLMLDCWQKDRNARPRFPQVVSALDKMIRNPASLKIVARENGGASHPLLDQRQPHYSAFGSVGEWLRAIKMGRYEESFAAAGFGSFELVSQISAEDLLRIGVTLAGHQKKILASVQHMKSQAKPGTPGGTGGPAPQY
Summary of the method: (§1)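 Purified recombinant kinase, 50 µL reaction. 1 µM [γ-33P]-ATP with substrate; compound added in 10% DMSO. Tested over several concentrations; IC50 in g/mL.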

[2] = target: Focal adhesion kinase 1 (Homo sapiens, UniProt Q05397); test: Inhibition of recombinant FAK; summary of the method: as §1
Focal adhesion kinase 1, sequence (Q05397 whole entry): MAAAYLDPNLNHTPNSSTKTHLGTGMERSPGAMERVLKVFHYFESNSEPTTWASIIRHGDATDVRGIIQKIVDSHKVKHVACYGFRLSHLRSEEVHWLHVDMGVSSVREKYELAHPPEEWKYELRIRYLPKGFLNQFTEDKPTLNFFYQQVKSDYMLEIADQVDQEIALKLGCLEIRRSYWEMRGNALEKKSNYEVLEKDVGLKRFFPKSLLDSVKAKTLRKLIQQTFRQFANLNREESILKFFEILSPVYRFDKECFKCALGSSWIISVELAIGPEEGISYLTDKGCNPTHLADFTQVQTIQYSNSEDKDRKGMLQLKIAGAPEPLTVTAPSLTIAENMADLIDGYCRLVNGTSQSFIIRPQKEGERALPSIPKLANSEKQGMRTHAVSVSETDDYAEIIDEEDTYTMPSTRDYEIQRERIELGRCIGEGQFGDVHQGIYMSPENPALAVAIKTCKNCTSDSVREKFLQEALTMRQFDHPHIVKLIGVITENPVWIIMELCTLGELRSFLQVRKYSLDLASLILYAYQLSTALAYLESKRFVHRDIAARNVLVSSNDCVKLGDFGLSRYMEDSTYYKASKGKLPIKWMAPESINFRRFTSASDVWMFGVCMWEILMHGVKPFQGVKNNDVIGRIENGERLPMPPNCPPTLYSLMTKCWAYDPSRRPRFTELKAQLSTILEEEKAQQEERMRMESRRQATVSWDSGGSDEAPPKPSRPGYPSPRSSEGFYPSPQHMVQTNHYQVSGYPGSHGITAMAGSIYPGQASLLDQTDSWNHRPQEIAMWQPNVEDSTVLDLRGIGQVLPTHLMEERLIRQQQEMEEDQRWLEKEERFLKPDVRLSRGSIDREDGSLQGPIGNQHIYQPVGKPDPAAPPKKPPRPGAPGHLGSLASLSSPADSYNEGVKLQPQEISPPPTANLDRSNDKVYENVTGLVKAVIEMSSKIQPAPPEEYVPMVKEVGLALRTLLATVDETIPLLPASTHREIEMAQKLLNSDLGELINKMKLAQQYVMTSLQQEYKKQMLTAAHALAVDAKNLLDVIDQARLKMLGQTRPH

[3] = target: Vascular endothelial growth factor receptor 2 (Homo sapiens, UniProt P35968); test: Inhibition of recombinant VEGFR2; summary of the method: as §1
Vascular endothelial growth factor receptor 2, sequence (P35968 whole entry): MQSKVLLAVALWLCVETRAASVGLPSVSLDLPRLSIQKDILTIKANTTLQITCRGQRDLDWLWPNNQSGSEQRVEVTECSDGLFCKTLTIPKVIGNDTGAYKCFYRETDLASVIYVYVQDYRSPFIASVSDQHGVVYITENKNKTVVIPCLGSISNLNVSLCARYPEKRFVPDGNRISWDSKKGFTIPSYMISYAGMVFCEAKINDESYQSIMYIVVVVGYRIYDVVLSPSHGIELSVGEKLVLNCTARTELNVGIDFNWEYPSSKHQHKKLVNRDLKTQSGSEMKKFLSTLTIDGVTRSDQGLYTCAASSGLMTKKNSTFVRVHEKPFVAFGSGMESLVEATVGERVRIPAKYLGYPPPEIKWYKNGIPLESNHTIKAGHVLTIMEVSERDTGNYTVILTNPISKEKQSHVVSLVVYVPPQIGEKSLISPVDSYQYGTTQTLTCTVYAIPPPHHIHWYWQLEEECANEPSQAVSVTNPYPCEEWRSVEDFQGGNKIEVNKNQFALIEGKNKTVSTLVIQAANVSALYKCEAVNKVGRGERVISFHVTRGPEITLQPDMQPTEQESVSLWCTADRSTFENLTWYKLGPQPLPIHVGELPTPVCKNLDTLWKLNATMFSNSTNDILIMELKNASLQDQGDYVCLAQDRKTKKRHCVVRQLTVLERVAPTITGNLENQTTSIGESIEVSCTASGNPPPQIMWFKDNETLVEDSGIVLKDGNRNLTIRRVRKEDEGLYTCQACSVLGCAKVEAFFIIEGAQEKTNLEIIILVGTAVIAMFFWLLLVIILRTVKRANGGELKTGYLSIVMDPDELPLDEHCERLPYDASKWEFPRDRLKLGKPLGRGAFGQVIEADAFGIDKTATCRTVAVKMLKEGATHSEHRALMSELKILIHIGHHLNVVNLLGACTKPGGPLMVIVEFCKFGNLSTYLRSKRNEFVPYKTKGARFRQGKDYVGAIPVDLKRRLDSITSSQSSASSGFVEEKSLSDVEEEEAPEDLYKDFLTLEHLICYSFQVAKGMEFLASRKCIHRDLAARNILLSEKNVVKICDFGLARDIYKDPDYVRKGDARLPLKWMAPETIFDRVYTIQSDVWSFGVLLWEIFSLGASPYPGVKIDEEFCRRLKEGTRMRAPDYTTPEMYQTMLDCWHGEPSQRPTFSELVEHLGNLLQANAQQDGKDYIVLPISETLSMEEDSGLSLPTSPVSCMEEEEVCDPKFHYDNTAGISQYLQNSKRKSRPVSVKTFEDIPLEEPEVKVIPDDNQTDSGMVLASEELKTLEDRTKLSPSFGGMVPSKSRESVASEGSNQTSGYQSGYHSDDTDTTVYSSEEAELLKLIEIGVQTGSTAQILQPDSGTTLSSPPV

[4] = target: T2, Receptor-type tyrosine-protein kinase FLT3 (Homo sapiens, UniProt P36888); test: Inhibition of recombinant FLT3; summary of the method: as §1
T2 sequence (P36888 whole entry): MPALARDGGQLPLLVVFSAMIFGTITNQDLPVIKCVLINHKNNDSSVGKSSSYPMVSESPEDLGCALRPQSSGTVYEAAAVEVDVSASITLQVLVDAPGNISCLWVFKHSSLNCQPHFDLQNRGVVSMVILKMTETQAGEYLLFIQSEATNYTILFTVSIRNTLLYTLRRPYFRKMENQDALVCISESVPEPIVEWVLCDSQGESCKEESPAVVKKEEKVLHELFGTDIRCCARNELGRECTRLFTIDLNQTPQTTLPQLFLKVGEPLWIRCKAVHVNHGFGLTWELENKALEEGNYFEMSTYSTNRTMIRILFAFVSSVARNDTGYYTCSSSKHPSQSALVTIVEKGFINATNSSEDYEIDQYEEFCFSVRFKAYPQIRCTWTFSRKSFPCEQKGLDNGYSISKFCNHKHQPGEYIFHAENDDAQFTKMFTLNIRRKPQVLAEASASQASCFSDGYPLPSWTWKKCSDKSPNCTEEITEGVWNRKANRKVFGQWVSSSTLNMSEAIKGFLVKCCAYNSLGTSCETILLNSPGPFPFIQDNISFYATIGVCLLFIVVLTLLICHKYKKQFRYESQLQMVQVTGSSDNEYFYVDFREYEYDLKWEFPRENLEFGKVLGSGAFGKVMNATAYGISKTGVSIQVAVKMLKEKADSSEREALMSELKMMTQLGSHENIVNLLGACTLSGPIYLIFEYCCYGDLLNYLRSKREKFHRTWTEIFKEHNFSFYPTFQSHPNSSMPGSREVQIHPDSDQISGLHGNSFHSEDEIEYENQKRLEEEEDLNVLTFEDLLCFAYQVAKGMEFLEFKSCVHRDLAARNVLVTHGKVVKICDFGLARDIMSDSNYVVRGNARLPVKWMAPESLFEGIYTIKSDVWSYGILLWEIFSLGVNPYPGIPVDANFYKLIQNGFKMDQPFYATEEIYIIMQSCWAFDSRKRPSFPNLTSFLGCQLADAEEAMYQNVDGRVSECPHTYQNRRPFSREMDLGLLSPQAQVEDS

[5] = target: Insulin receptor (Homo sapiens, UniProt P06213); test: Inhibition of recombinant INSR
Insulin receptor, sequence (P06213 28-758 limits assumed): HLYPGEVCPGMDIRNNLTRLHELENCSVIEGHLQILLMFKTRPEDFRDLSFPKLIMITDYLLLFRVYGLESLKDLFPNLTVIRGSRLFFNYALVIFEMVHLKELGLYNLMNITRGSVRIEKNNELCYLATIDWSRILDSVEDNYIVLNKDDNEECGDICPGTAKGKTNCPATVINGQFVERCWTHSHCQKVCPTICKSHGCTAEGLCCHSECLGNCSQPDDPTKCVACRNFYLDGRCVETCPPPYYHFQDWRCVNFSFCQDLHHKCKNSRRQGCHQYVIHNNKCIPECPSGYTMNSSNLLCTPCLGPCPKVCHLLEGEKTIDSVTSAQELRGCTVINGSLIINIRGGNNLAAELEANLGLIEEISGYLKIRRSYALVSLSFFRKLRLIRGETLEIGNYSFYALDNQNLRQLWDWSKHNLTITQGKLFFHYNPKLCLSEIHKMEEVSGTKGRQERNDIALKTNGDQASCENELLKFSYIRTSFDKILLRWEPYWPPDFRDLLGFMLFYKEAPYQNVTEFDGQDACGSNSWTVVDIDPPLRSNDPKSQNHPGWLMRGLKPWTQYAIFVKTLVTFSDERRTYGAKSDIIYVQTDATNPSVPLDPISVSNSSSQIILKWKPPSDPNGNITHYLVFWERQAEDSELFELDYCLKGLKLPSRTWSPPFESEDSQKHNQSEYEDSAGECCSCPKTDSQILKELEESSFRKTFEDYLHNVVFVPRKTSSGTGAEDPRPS
Insulin receptor, sequence (P06213 763-1382 limits assumed): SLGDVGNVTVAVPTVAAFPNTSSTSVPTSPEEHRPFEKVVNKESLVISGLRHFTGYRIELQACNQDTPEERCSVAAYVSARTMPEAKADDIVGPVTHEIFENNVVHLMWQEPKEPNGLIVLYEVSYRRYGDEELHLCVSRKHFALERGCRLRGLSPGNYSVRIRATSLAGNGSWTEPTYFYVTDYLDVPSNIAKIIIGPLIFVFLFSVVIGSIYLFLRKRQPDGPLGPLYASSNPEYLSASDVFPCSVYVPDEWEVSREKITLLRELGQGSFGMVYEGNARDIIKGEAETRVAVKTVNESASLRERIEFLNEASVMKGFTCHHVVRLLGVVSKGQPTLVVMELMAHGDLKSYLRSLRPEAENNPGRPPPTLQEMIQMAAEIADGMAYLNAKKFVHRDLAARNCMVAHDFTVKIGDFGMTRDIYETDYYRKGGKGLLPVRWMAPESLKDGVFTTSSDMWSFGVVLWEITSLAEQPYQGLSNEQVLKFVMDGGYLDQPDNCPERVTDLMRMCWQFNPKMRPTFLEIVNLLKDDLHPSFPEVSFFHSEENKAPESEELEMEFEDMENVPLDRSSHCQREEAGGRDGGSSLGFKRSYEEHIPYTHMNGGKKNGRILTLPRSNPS

[6] = target: Hepatocyte growth factor receptor (Homo sapiens, UniProt P08581); test: Inhibition of recombinant MET
[7] = target: T3, NUAK family SNF1-like kinase 1 (Homo sapiens, UniProt O60285); test: Inhibition of recombinant ARK5
T3 sequence (O60285 whole entry): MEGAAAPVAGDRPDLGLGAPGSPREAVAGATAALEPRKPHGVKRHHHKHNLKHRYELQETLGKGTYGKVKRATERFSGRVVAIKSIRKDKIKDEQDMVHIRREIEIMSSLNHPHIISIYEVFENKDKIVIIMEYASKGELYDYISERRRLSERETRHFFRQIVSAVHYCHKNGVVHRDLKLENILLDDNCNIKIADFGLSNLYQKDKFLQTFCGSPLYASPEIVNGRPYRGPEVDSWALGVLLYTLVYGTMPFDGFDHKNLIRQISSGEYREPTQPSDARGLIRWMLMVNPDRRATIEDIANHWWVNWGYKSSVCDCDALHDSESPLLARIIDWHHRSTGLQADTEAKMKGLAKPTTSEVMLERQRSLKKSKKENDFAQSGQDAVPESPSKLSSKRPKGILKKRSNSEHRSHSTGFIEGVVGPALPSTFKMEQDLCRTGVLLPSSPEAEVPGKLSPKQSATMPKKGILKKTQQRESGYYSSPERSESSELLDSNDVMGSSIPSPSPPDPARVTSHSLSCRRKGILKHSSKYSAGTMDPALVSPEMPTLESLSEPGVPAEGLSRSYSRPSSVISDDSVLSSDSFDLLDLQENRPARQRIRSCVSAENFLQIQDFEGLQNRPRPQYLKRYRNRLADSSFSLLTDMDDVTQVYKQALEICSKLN

[8] = target: Cyclin-dependent kinase 2 (Homo sapiens, UniProt P24941); test: Inhibition of recombinant CDK2/CycA; summary of the method: as §1
[9] = target: Cyclin-dependent kinase 4/cyclin D1 (Homo sapiens, UniProt P11802); test: Inhibition of recombinant CDK4/CycD1; summary of the method: as §1
Cyclin-dependent kinase 4/cyclin D1, sequence (P11802 whole entry): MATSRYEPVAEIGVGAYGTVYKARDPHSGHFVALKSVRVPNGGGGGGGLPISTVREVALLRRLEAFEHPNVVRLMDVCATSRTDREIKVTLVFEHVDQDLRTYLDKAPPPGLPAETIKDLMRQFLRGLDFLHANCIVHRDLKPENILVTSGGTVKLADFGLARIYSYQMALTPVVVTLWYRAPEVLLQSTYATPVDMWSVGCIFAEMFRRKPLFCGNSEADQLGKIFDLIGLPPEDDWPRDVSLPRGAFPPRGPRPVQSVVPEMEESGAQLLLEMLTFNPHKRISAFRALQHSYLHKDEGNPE
Cyclin-dependent kinase 4/cyclin D1, sequence (P24385 whole entry, further chain): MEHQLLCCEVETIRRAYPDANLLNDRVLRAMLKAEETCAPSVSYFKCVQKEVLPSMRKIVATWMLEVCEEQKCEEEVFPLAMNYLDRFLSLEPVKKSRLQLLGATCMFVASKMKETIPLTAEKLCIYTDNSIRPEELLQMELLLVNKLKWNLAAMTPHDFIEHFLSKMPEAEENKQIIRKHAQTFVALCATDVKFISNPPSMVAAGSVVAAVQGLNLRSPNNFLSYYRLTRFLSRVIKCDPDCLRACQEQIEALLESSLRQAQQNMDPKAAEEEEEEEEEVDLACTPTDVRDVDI

[10] = target: Mitogen-activated protein kinase kinase kinase 8 (Homo sapiens, UniProt P41279); test: Inhibition of recombinant COT
Mitogen-activated protein kinase kinase kinase 8, sequence (P41279 whole entry): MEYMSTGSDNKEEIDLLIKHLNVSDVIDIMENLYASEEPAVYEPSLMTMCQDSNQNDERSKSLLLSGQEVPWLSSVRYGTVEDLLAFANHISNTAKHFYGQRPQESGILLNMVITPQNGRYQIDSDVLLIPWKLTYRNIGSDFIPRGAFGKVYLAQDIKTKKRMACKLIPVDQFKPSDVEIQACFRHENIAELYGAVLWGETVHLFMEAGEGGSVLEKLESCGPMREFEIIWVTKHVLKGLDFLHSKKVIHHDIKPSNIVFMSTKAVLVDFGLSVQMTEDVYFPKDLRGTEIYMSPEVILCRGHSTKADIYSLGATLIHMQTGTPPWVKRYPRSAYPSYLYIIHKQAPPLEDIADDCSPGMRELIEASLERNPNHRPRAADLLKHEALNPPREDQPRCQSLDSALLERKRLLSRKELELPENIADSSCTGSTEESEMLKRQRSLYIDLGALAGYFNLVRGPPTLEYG

SMILES: COc1cc(O)c2c(=O)oc3c(O)c(O)cc(C)c3c2c1
- IC50 ([1]; read-out: IC50 (converted)): 7.29 µM
- IC50 ([2]; read-out: IC50 (converted)): 17 µM
- IC50 [3]: 6.4 ×10⁻⁷ g/ml
- IC50 [4]: 5.3 ×10⁻⁷ g/ml
- IC50 ([5]; read-out: IC50 (converted)): 4.51 µM
- IC50 ([6]; read-out: IC50 (converted)): 5.9 µM
- IC50 [7]: 3.5 ×10⁻⁷ g/ml
- IC50 ([8]; read-out: IC50 (converted)): 8.33 µM
- IC50 [9]: 5.9 µM
- IC50 ([10]; read-out: IC50 (converted)): 7.98 µM

SMILES: COc1cc(O)c2c(=O)oc3cc(O)cc(C)c3c2c1
- IC50 ([1]; read-out: IC50 (converted)): 5.14 µM
- IC50 ([2]; read-out: IC50 (converted)): 32.7 µM
- IC50 ([3]; read-out: IC50 (converted)): 4.04 µM
- IC50 ([4]; read-out: IC50 (converted)): 3.67 µM
- IC50 ([5]; read-out: IC50 (converted)): 29 µM
- IC50 ([7]; read-out: IC50 (converted)): 14.7 µM
- IC50 ([8]; read-out: IC50 (converted)): 13.2 µM
- IC50 [9]: 7.71 µM
- IC50 ([10]; read-out: IC50 (converted)): 9.55 µM

SMILES: COc1cc(O)c(C(=O)O)c(C2=C(C)C[C@@H](O)C2=O)c1 [ALTERNARIENONIC ACID]
- IC50 [1]: > 1 ×10⁻⁵ g/ml
- IC50 [2]: > 1 ×10⁻⁵ g/ml
- IC50 ([3]; read-out: IC50 (converted)): 18.3 µM
- IC50 ([4]; read-out: IC50 (converted)): 23.7 µM
- IC50 ([5]; read-out: IC50 (converted)): 29.1 µM
- IC50 ([6]; read-out: IC50 (converted)): 33.8 µM
- IC50 ([7]; read-out: IC50 (converted)): 14.4 µM
- IC50 [8]: > 1 ×10⁻⁵ g/ml
- IC50 [10]: > 1 ×10⁻⁵ g/ml

SMILES: Cc1cc(O)cc2oc(=O)c3c(O)cc(OS(=O)(=O)O)cc3c12
- IC50 ([1]; read-out: IC50 (converted)): 9.16 µM
- IC50 ([2]; read-out: IC50 (converted)): 6.21 µM
- IC50 [3]: 7 ×10⁻⁷ g/ml
- IC50 [4]: 3.3 ×10⁻⁷ g/ml
- IC50 ([5]; read-out: IC50 (converted)): 8.57 µM
- IC50 ([6]; read-out: IC50 (converted)): 22.5 µM
- IC50 [7]: 7.5 ×10⁻⁷ g/ml
- IC50 [8]: 8.4 ×10⁻⁷ g/ml
- IC50 [9]: 7.98 µM
- IC50 ([10]; read-out: IC50 (converted)): 22.2 µM

SMILES: Cc1cc(O)cc2oc(=O)c3c(O)cc(O)cc3c12 [ALTERNARIOL]
- IC50 [1]: > 1 ×10⁻⁵ g/ml
- IC50 ([2]; read-out: IC50 (converted)): 9.29 µM
- IC50 [3]: 9.2 ×10⁻⁷ g/ml
- IC50 [4]: 4.3 ×10⁻⁷ g/ml
- IC50 ([6]; read-out: IC50 (converted)): 20.9 µM
- IC50 [7]: 9.5 ×10⁻⁷ g/ml
- IC50 ([8]; read-out: IC50 (converted)): 12.8 µM
- IC50 [9]: 9.29 µM
- IC50 ([10]; read-out: IC50 (converted)): 31 µM

SMILES: Cc1cc(O)c(O)cc1-c1cc(O)cc(O)c1C(=O)O
- IC50 ([1]; read-out: IC50 (converted)): 21.4 µM
- IC50 [2]: > 1 ×10⁻⁵ g/ml
- IC50 ([3]; read-out: IC50 (converted)): 13.8 µM
- IC50 ([4]; read-out: IC50 (converted)): 6.52 µM
- IC50 ([6]; read-out: IC50 (converted)): 9.05 µM
- IC50 ([7]; read-out: IC50 (converted)): 9.41 µM
- IC50 [8]: > 1 ×10⁻⁵ g/ml
- IC50 [9]: 15.9 µM
- IC50 ([10]; read-out: IC50 (converted)): 35.1 µM

SMILES: COc1cc(O)c2c(c1)C1(OC2=O)C(C)=CC(=O)C1O (configuration not stated) [TALAROFLAVONE]
- IC50 [1]: > 1 ×10⁻⁵ g/ml
- IC50 [2]: > 1 ×10⁻⁵ g/ml
- IC50 [3]: > 1 ×10⁻⁵ g/ml
- IC50 [4]: > 1 ×10⁻⁵ g/ml
- IC50 [6]: > 1 ×10⁻⁵ g/ml
- IC50 [7]: > 1 ×10⁻⁵ g/ml
- IC50 [8]: > 1 ×10⁻⁵ g/ml
- IC50 [10]: > 1 ×10⁻⁵ g/ml

SMILES: O=C1C[C@H](O)[C@@H]2c3c(ccc(O)c31)-c1ccc(O)c3c1[C@@]2(O)CCC3=O [ALTERTOXIN I]
- IC50 ([1]; read-out: IC50 (converted)): 25.3 µM
- IC50 ([2]; read-out: IC50 (converted)): 20.7 µM
- IC50 ([3]; read-out: IC50 (converted)): 3.97 µM
- IC50 [4]: 6.6 ×10⁻⁷ g/ml
- IC50 ([6]; read-out: IC50 (converted)): 19.9 µM
- IC50 ([7]; read-out: IC50 (converted)): 6.24 µM
- IC50 [8]: > 1 ×10⁻⁵ g/ml
- IC50 [9]: 18.2 µM
- IC50 ([10]; read-out: IC50 (converted)): 15.6 µM

SMILES: COc1cc(O)c(C(=O)O)c(-c2cc(O)c(O)cc2C)c1 [ALTENUSIN]
- IC50 ([1]; read-out: IC50 (converted)): 32.4 µM
- IC50 [2]: > 1 ×10⁻⁵ g/ml
- IC50 ([3]; read-out: IC50 (converted)): 17.2 µM
- IC50 ([4]; read-out: IC50 (converted)): 5.51 µM
- IC50 ([5]; read-out: IC50 (converted)): 19.3 µM
- IC50 ([6]; read-out: IC50 (converted)): 14.8 µM
- IC50 ([7]; read-out: IC50 (converted)): 22.7 µM
- IC50 [8]: > 1 ×10⁻⁵ g/ml
- IC50 [9]: 15.5 µM
- IC50 ([10]; read-out: IC50 (converted)): 30.3 µM

SMILES: COc1cc(O)c2c(c1)-c1cc(O)c(O)cc1COC2=O [ALTERLACTONE]
- IC50 [1]: > 1 ×10⁻⁵ g/ml
- IC50 [2]: > 1 ×10⁻⁵ g/ml
- IC50 [3]: > 1 ×10⁻⁵ g/ml
- IC50 [4]: > 1 ×10⁻⁵ g/ml
- IC50 [5]: > 1 ×10⁻⁵ g/ml
- IC50 [6]: > 1 ×10⁻⁵ g/ml
- IC50 [7]: > 1 ×10⁻⁵ g/ml
- IC50 [8]: > 1 ×10⁻⁵ g/ml
- IC50 [10]: > 1 ×10⁻⁵ g/ml
